Shown are actives, neighbours in structure and some others; about 4.7% of the full set was active somewhere.
Mdm2-MdmX inh – human Mdm2/MdmX binding inhibition; O15151+Q00987; SaOS-2 split-luciferase Mdm2/MdmX complementation, luminescence; inhibition, % at 8 µM; 3% of 330,000 active; AID 485346;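 active means inhibition of at least 50% at 8 µM in the primary screen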
Target sequence (O15151 whole entry, looked up): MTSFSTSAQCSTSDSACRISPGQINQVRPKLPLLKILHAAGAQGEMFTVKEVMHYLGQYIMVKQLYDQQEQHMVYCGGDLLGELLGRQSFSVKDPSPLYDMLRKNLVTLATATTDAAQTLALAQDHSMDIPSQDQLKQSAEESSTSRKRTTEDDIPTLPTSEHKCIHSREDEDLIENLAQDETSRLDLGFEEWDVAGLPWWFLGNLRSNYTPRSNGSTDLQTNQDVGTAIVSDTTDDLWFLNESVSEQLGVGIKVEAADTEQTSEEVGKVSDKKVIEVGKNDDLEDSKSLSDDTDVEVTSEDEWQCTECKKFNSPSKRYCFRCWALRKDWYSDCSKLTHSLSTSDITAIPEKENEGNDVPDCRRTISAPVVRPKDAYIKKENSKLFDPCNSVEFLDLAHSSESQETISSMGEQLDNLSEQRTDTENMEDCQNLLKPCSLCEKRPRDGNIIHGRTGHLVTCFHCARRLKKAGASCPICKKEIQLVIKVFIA
Target sequence (Q00987 whole entry, looked up): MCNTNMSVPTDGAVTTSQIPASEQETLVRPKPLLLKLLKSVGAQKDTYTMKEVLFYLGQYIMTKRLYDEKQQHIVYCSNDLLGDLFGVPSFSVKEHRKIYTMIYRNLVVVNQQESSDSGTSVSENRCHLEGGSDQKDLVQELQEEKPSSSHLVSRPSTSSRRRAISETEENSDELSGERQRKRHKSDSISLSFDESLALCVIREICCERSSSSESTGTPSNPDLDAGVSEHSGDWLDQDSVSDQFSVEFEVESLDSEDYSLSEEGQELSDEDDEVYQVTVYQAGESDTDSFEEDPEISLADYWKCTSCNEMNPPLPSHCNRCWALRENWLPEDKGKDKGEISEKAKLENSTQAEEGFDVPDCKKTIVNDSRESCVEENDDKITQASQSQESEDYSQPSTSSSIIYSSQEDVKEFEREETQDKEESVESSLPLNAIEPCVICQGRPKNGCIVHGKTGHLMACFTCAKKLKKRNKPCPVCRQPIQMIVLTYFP
Jurkat NFkB inh – inhibitors of the PMA/ionomycin-induced NF-kB reporter in Jurkat cells; PMA/ionomycin-induced NF-kB luciferase reporter, luminescence; inhibition, % at 4 µM; 0.53% of 330,000 active; in the data active means inhibition above about 50%
697 NFkB inh – inhibitors of the PMA/ionomycin-induced NF-kB reporter in 697 B cells; 697 B-cell NF-kB luciferase reporter, 16 h; inhibition, % at 4 µM; 0.33% of 330,000 active; AID 435022; in the data active means inhibition above about 35%
IMP-1 inhibitor – inhibitors of Pseudomonas aeruginosa IMP-1 metallo-beta-lactamase. 0.45% of 290,000 active. AID 1556. inhibition, % at 5.6 µM. purified IMP-1, nitrocefin hydrolysis, epi-absorbance fluorescence;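 active means inhibition above the mean plus 3 SD of all compounds in the same screening run, cut at about 4.5% in these data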;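 further: 0% = IMP-1 with DMSO and 100% = DMSO wells lacking enzyme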
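System: purified recombinant IMP-1 beta-lactamase. Medium: Zinc- and detergent-supplemented HEPES buffer, pH 7.1. Compound: one 5.6 µM dose […]. Schedule: 15 min preincubation plus 25 min reaction at 25 °C. Technique: Epi-absorbance fluorescence, 480 nm excitation, 530 nm emission.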
VIM-2 inh – blocks Pseudomonas aeruginosa VIM-2 metallo-beta-lactamase; purified VIM-2, nitrocefin hydrolysis, epi-absorbance fluorescence; inhibition, % at 5.6 µM; 0.89% of 290,000 active; AID 1527;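 active means inhibition above the mean of all tested compounds plus 3 SD, cutoff set per screening run, cut at about 7.5% in these data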;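 further: red hydrolysis product quenches plate fluorescence so inhibitors raise well fluorescence; 0% = enzyme with DMSO and 100% = DMSO without enzyme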
aSyn UTR inh – MLPCN primary screen, SNCA 5' untranslated region; alpha-synuclein 5'UTR reporter, inhibitor activity; inhibition, % (tested at 7.5 µM); AID 1813; 0.82% of 300,000 active; in the data active means inhibition above about 60%;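 further: H4 neuroglioblastoma cells stably carrying SNCA 5'UTR luciferase fusion; 0% = DMSO wells and 100% = positive control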
Mdm2-MdmX conf – human Mdm2/MdmX binding inhibition, confirmed; shares compounds with Mdm2-MdmX inh; luminescent assay; inhibition, % at 8 µM; 55% of 10,000 active; in the data active means inhibition above about 40%
Full FLuc ctr – inhibits full-length luciferase, flagging false Mdm2/MdmX hits | shares compounds with Mdm2-MdmX inh | SaOS-2 full-length luciferase counterscreen, luminescence | inhibition, % at 8 µM | 77% of 6,200 active | AID 504607;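 active means mean inhibition at 8 µM reaching about 37%, which flags the compound as non-specific, limit read from the data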;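 further: p53-null SaOS-2 cells with luciferase driven by a doxycycline-inducible promoter; compound on cells about two nights before reading with doxycycline added after day one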
The depositor's hits bear a star; / = no result given.

SMILES | Mdm2-MdmX inh | Jurkat NFkB inh | 697 NFkB inh | IMP-1 inhibitor | VIM-2 inh | aSyn UTR inh | Mdm2-MdmX conf | Full FLuc ctr
COCCCNC(=O)C[C@H]1C[C@H](C(=O)N2CCOCC2)[C@@]2(C)c3[nH]c4cc(CCC(=O)N(C)C)ccc4c3CCN2C1=O | 64* | / | 10 | / | / | / | -24 | /
COc1cccc(-c2nnc3sc(-c4ccc(C)cc4)nn23)c1 | 56* | 34 | -30 | -2 | -6 | 5 | 60* | 47*
CN(N)C(=S)Nc1ccc(Cl)cc1 | 3 | -15 | -2 | 0 | 2 | 8 | / | /
COC(=O)c1cccc(NC(=O)Nc2ccc(Cl)c(Cl)c2)c1 | 80* | -13 | -14 | -1 | 0 | -134 | 80* | 40*
CC1(C)N=C(SCC(=O)Nc2ccc(Cl)cc2)C(c2ccccc2)=N1 | 40 | -20 | -4 | -3 | -4 | -2 | / | /
Cc1ccc(S(=O)(=O)CCC(=O)NNC(=O)CN(C)S(=O)(=O)c2ccc(C)cc2)cc1 | 21 | 11 | 4 | / | / | / | / | /
CCn1c(=O)c2cc(C(=O)Nc3ccccc3OC)sc2c2ccccc21 | 61* | 15 | 18 | -3 | 0 | -33 | 36 | 73*
O=C(Nc1ccc(Cl)cc1)Nc1nc(-c2sccc2Br)cs1 | 88* | -10 | -4 | -1 | -2 | 10 | 77* | 39*
O=C(Nc1ccc(S(=O)(=O)NC2=NCCCCC2)cc1)c1ccc(Cl)c([N+](=O)[O-])c1 | 40 | 7 | 15 | / | / | / | / | /
COc1ccc(C(C#N)c2nc3ccccc3nc2Cl)cc1 (configuration not stated) | 52* | 4 | -11 | -1 | 0 | -33 | 19 | /
Cc1cc2cc(CN(CC3CCCO3)C(=S)Nc3ccccc3)c(=O)[nH]c2cc1C (configuration not stated) | 67* | 40 | -19 | -1 | -2 | -1 | 56* | 59*
Cc1cccn2c(=O)nc(SCC(=O)N3N=C(c4cccs4)CC3c3ccc(F)cc3)nc12 (configuration not stated) | 51* | 1 | -50 | / | / | 31 | 51* | 71*
c1nc(CCO[C@H]2CCCCO2)cc2cc3c(cc12)OCO3 | 56* | -51 | -104 | / | / | / | 35 | /
Cc1coc(NC(=O)CSc2nc(-c3ccncc3)cc(C(F)(F)F)c2C#N)n1 | 52* | 18 | 7 | -5 | -5 | -4 | 9 | /
Fc1ccccc1-c1nnc2n1N=C(c1ccc(OC(F)F)c(OCC3CC3)c1)CS2 | -15 | 2 | -32 | / | / | / | / | /
CCCCn1c(N)c(N(CC(C)C)C(=O)c2ccc(C)c(S(=O)(=O)N3CCCCC3)c2)c(=O)[nH]c1=O | -2 | 27 | 10 | / | / | 10 | / | /
N#C/C(=N\Nc1ccc(Cl)cc1)C(=O)c1ccccc1 | 84* | -8 | -28 | 0 | 2 | -21 | 56* | 44*
Cc1cc(N2CCN(c3ccccc3)CC2)n2nnnc2n1 | 10 | -11 | -8 | -3 | -4 | 0 | / | /
CN(C)CCn1c(=N)n(CC(O)c2ccc(Cl)c(Cl)c2)c2ccccc21 (configuration not stated) | 71* | -7 | 14 | -3 | 1 | -51 | 55* | 74*
COc1ccc(Cl)cc1NC(=O)c1nnn(CC(=O)Nc2ccc(C)c(C)c2)c1N | 53* | 5 | 10 | -2 | -2 | 33 | 32 | /
Cc1ccc(CSc2nc3ccccc3cc2C=O)cc1 | 64* | 44 | 19 | -2 | 0 | 93* | 65* | 80*
CCCCn1nc(C(=O)Nc2ccc3c(c2)OCCO3)c2ccccc2c1=O | 58* | -28 | -44 | / | / | / | 38 | /
CCOC(=O)/C(=C\c1ccccc1)C(=O)c1cc(C(C)=O)c(Nc2ccccc2)s1 | 97* | 20 | 0 | 0 | -2 | -29 | 93* | 45*
CC(C)N(C(=O)[C@H]1C[C@H](CC(=O)NCc2cccc(C(F)(F)F)c2)C(=O)N2CCc3c([nH]c4cc(-c5ccco5)ccc34)[C@]12C)C(C)C | 77* | / | 10 | / | / | / | 3 | /
COC(=O)[C@@H]1CC[C@H](C)[C@@H](c2ccc(C)cc2)N1C(=O)c1ccc(/C=N/O[C@@H](C)CN2CCCCc3nc(C)c(C)cc32)cc1 | 89* | 24 | -21 | 0 | -2 | 32 | 25 | /
SMILES | Mdm2-MdmX inh | Jurkat NFkB inh | 697 NFkB inh | IMP-1 inhibitor | VIM-2 inh | aSyn UTR inh | Mdm2-MdmX conf | Full FLuc ctr
CC1=CC(C)(C)N2C(=O)C3(C(C#N)=C(N)Oc4cc(O)ccc43)c3c(C)c(C)cc1c32 (configuration not stated) | 68* | -2 | 13 | -5 | -3 | 15 | 61* | 48*
O=C1N[C@@H](Cc2c[nH]c3ccccc23)COC(=O)[C@@H](Cc2ccc(F)cc2)C/C=C\C[C@H]1CC(=O)N(CCO)Cc1ccccc1 | 51* | 15 | 1 | / | / | / | 20 | /
Cc1cc(C)nc(N2C(=O)CC(C(=O)O)NC2=NCCc2c[nH]c3ccccc23)n1 (configuration not stated) | 3 | 12 | 14 | -3 | -1 | -2 | / | /
COC(=O)c1cn(C(=O)OC)c2ccccc12 | -8 | -14 | 2 | -6 | 1 | 11 | / | /
CC1=CC(C)[C@H](/C=N/n2c(=O)[nH]c3c([nH]c4ccc(C)cc43)c2=O)C(C)C1 (some centres not stated) | 86* | 6 | 12 | -3 | -2 | -10 | 7 | /
CC(NS(=O)(=O)/C=C/c1ccccc1)C(=O)NCCc1ccc(S(N)(=O)=O)cc1 (configuration not stated) | -34 | -32 | 20 | -3 | -2 | -4 | / | /
CCOc1ccc2c(c1)c1nnc(SCC(=O)N3CCCCC3C)nc1n2C (configuration not stated) | 18 | 8 | 11 | 0 | 1 | 23 | / | /
C=CCC[C@H](Cc1ccc(F)cc1)C(=O)OC[C@H](Cc1c[nH]c2ccccc12)NC(=O)[C@H](CC=C)CC(=O)N[C@H](CO)Cc1ccccc1 | -3 | 6 | -8 | / | / | / | / | /
C=CCC[C@H](Cc1ccc(F)cc1)C(=O)OC[C@@H](Cc1c[nH]c2ccccc12)NC(=O)[C@H](CC=C)CC(=O)N(CCO)Cc1ccccc1 | 94* | -20 | -11 | / | / | / | 34 | /
Cn1c(=N)c(S(=O)(=O)c2ccccc2)cc2c(=O)n3ccccc3nc21 | 22 | 4 | -3 | -1 | 2 | / | / | /
O=C(Nc1ccc(Cl)cc1Cl)NC1CCN(S(=O)(=O)c2ccc(F)cc2)CC1 | 51* | -12 | 7 | -2 | -3 | 18 | 42* | 59*
CNc1nc(Nc2ccc(Br)cc2)nc(N)c1[N+](=O)[O-] | 67* | -39 | -61 | -2 | -2 | 8 | -20 | /
N#C/C(N=Nc1ccccc1O)=N\Nc1ccccc1O | 82* | 0 | -89 | / | / | 29 | 94* | 18

Screening data from PubChem BioAssay.
